Data published in ChEMBL document CHEMBL4007420, “Structural Optimization and Pharmacological Evaluation of Inhibitors Targeting Dual-Specificity Tyrosine Phosphorylation-Regulated Kinases (DYRK) and CDC-like kinases (CLK) in Glioblastoma” (J Med Chem, 2017).
Active and inactive are the calls of the source. The calls are words filed in the database; no cut-off is given here.

Assays:
A 172 [1] = assay: Antimigratory activity in human A172 cells assessed as velocity of migration at 10 uM measured up to 20 hrs by wound scratch assay (reference value: 2650 to 3123 micrometer/hr); assay type: functional
Method in brief: (§1)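 Wound-healing migration assay: cell movement across the wound is measured as velocity (µm/h). Compounds were tested at 0, 1.0, 5.0 and 10.0 µM. Values are mean ± SEM of 3 independent experiments.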

[2] = molecular target: T1, Dual specificity tyrosine-phosphorylation-regulated kinase 1A (Homo sapiens, UniProt Q13627); assay: Binding affinity to DYRK1A in human U251 […] preincubated for 1 hr followed by incubation at 54 degreeC for 3 mins by isothermal dose-response fingerprint assay
Method in brief: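 Isothermal dose-response fingerprint: intact U251 cells were treated for 1 h across 0–20 µM, then heated at 54 °C. The soluble fraction was extracted with aqueous buffer and DYRK1A was detected by Western blot. Results are mean ± SEM of 2 independent experiments.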

A 172 [3] = assay: Antiinvasive activity in human A172 cells measured up to 20 hrs by matrigel assay; assay type: functional, cell-based
[4] = Antimigratory activity in patient-derived RN1 cells at 5 uM measured up to 20 hrs by wound scratch assay; assay type: functional; details: Homo sapiens, RN1, 20 h; method in brief: as §1
U-251 [5] = assay: Antimigratory activity in human U251 cells assessed as velocity of migration at 10 uM measured up to 20 hrs by wound scratch assay (reference value: 2159 to 2653 micrometer/hr); assay type: functional; method in brief: as §1
[6] = molecular target: T2, Dual specificity tyrosine-phosphorylation-regulated kinase 2 (Homo sapiens) (UniProt Q92630); assay: Stabilization of DYRK2 in human U251 cell lysate at 10 uM preincubated for 1 hr followed by incubation at 40 to 70 degreeC for 3 mins by cellular thermal shift assay
T2 sequence (whole entry): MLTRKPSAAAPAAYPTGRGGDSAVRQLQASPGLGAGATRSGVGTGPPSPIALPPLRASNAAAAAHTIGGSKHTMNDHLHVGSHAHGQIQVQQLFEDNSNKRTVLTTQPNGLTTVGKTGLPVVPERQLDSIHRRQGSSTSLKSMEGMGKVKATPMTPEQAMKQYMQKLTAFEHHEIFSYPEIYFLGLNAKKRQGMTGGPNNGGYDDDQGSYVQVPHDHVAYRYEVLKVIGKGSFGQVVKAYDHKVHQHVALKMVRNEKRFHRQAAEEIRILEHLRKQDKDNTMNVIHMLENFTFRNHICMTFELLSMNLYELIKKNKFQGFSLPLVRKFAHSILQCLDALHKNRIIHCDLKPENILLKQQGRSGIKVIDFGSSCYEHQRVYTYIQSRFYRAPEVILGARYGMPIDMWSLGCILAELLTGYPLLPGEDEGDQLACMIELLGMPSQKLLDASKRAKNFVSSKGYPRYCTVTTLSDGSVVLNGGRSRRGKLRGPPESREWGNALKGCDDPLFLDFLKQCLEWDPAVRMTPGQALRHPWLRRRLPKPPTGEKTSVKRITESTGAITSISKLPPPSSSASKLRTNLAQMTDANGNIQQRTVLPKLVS

U-251 [7] = assay: Antimigratory activity in human U251 cells at 5 uM measured up to 20 hrs by wound scratch assay; assay type: functional; details: U-251, 20 h; method in brief: as §1
U-251 [8] = assay: Anticlonogenic activity against human U251 cells after 10 to 12 days by toluidine blue staining based assay; assay type: functional, cell-based
Method in brief: (§2)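 Cells were exposed to compound for 10 days, then colonies were fixed, stained with Toluidine Blue and counted. […] Values are mean ± SEM of 3 independent experiments, each in duplicate, with one-way ANOVA and Dunnett's test against vehicle.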

[9] = Cytotoxicity against patient-derived WK1 cells assessed as reduction in cell viability after 5 days by Alamar blue assay; assay type: functional, cell-based; details: Homo sapiens, WK1, 120 h
Method in brief: (§3)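 The patient-derived glioblastoma lines were grown as stem cells under defined conditions to keep the phenotype and genotype of the resected tumours. Viability after treatment was read with Alamar blue.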

[10] = Cytotoxicity against patient-derived RN1 cells assessed as reduction in cell viability after 3 days by Alamar blue assay; assay type: functional, cell-based; details: Homo sapiens, RN1, 72 h; method in brief: as §3
U-251 [11] = assay: Antiinvasive activity in human U251 cells assessed as velocity of invasion at 10 uM measured up to 20 hrs by matrigel assay (reference value: 1151 to 1710 micrometer/hr); assay type: functional
[12] = Antimigratory activity in patient-derived RN1 cells assessed as velocity of migration at 5 uM measured up to 20 hrs by wound scratch assay (reference value: 937 to 1174 micrometer/hr); assay type: functional, Homo sapiens; method in brief: as §1
Homo sapiens = species on record: Homo sapiens; assay: Inhibition of tubulin (unknown origin) polymerization
A 172 [13] = assay: Antiinvasive activity in human A172 cells assessed as velocity of invasion at 1 uM measured up to 20 hrs by matrigel assay (reference value: 2659 to 3047 micrometer/hr); assay type: functional
[14] = (§4) Anticlonogenic activity against patient-derived RN1 cells after 10 to 12 days by toluidine blue staining based assay; assay type: functional, cell-based, Homo sapiens; method in brief: as §2
RN1 = assay: as §4; assay type: functional, cell-based; details: Homo sapiens; method in brief: as §2
U-251 [15] = assay: Antiinvasive activity in human U251 cells assessed as velocity of invasion at 1 uM measured up to 20 hrs by matrigel assay (reference value: 1151 to 1710 micrometer/hr); assay type: functional
U-251 [16] = assay: Antiinvasive activity in human U251 cells assessed as velocity of invasion at 5 uM measured up to 20 hrs by matrigel assay (reference value: 1151 to 1710 micrometer/hr); assay type: functional
U-251 [17] = assay: Antimigratory activity in human U251 cells assessed as velocity of migration at 5 uM measured up to 20 hrs by wound scratch assay (reference value: 2159 to 2653 micrometer/hr); assay type: functional; method in brief: as §1
A 172 [18] = assay: Cytotoxicity against human A172 cells assessed as reduction in cell viability after 3 days by Alamar blue assay; assay type: functional, cell-based; details: A 172, 72 h
[19] = molecular target: T1, Dual specificity tyrosine-phosphorylation-regulated kinase 1A; assay: Inhibition of DYRK1A in human U251 cell lysate assessed as EGF induced EGFR degradation at 2.5 uM by measuring basal EGFR half life in presence of cycloheximide by Western blot analysis (reference value: 25.6 +/- 7.6 min)
Method in brief: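 U251 cells were pretreated with 2.5 µM compound or DMSO for 4 h, then given cycloheximide (30 µg/mL, 1 h). EGF (100 ng/mL) was added for 0–120 min. EGFR was detected by Western blot, normalized to β-actin and expressed as % of 0 min. Half-life came from non-linear regression, as mean ± SEM of 3 independent experiments.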

A 172 [20] = assay: Antimigratory activity in human A172 cells assessed as velocity of migration at 5 uM measured up to 20 hrs by wound scratch assay (reference value: 2650 to 3123 micrometer/hr); assay type: functional; method in brief: as §1
[21] = molecular target: T3, Dual specificity tyrosine-phosphorylation-regulated kinase 2 (Homo sapiens, UniProt Q92630); assay: Inhibition of DYRK2 (unknown origin) using woodtide as substrate after 40 mins in presence of [gamma-33P]ATP by microbeta scintillation counting
T3 sequence (Q92630 whole entry): T2 sequence (whole entry)

A 172 [22] = assay: Antimigratory activity in human A172 cells at 5 uM measured up to 20 hrs by wound scratch assay; assay type: functional; details: A 172, 20 h; method in brief: as §1
U-251 [23] = assay: Antimigratory activity in human U251 cells assessed as velocity of migration at 1 uM measured up to 20 hrs by wound scratch assay (reference value: 2159 to 2653 micrometer/hr); assay type: functional; method in brief: as §1

SMILES: Nc1ccc(-c2cnc3[nH]cc(-c4ccc(O)cc4)c3c2)cc1
- Activity (A 172 [1]): 131 um/hr
- IC50 [2]: 711 nM
- inhibition (A 172 [3]): Dose-dependent effect
- inhibition at 5 µM [4]: > 75%
- Activity (U-251 [5]): 129 um/hr
- Activity [6]: Active
- inhibition at 5 µM (U-251 [7]): > 75%
- EC50 (U-251 [8]): 180 nM
- EC50 [9]: 900 nM
- EC50 [10]: 1100 nM
- Activity (U-251 [11]): -149 um/hr
- Activity [12]: 118 um/hr
- inhibition (Homo sapiens): inactive
- Activity (A 172 [13]): 2675 um/hr
- EC50 [14]: 800 nM
- Activity (RN1): Dose-dependent effect
- Activity (U-251 [15]): 1139 um/hr
- Activity (U-251 [16]): 234 um/hr
- Activity (U-251 [17]): 127 um/hr
- EC50 (A 172 [18]): 1600 to 4600 nM
- T1/2 [19]: 11.3 min
- Activity (A 172 [20]): 728 um/hr
- IC50 [21]: 567 nM
- inhibition at 5 µM (A 172 [22]): > 75%
- Activity (U-251 [23]): 1247 um/hr
